Results taken from ChEMBL document CHEMBL3120152, “The bat flower: a source of microtubule-destabilizing and -stabilizing compounds with synergistic antiproliferative actions” (J Nat Prod, 2013).
Active and inactive are the calls of the source. The rule behind the calls is not given here.

Assays:
[1] = biological target: T1, Tubulin (Sus scrofa) (UniProt P02554+P02550); conditions: 2 to 3 uM
[2] = biological target: T1, Tubulin (Sus scrofa); assay: Inhibition of purified pig brain tubulin polymerization by spectrophotometry
How it was run: (§1)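 Purified porcine brain tubulin with GTP in glycerol buffer, given vehicle or 10 or 25 μM compound. Assembly followed as turbidity, absorbance at 340 nm over time. Rate and extent of polymerization compared with vehicle.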

[3] = system: SK-OV-3; assay: Resistance ratio of IC50 for human SKOV3 cells expressing MDR1 to IC50 for human SKOV3 cells; assay type: functional
How it was run: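 Relative resistance = SRB-assay IC50 in Pgp-overexpressing SK-OV-3/MDR-1-6/6 divided by IC50 in parental SK-OV-3. Both lines were grown in basal medium Eagle with Earle's salts, 10% FBS and 25−50 μg/mL gentamicin.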

[4] = system: HeLa; assay: Resistance ratio of IC50 for human HeLa cells expressing beta3-tubulin containing alanine residue at […] to IC50 for human HeLa cells; assay type: functional
How it was run: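 Relative resistance = SRB-assay IC50 in WTβIII cells divided by IC50 in parental HeLa. Both lines were grown in basal medium Eagle with Earle's salts, 10% FBS and 25−50 μg/mL gentamicin.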

[5] = system: HeLa; assay: Antimitotic activity in human HeLa cells assessed as abberent multiple spindle asters at 5 uM by indirect immunofluorescence assay relative to vehicle-treated control; assay type: functional, cell-based
How it was run: (§2)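 HeLa cells grown in basal medium Eagle with Earle's salts, 10% FBS and 25−50 μg/mL gentamicin, given vehicle or 5 μM compound. Cell cycle distribution read by flow cytometry. Mitotic spindle shape viewed by indirect immunofluorescence of tubulin.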

[6] = system: HeLa; assay: Cell cycle arrest in human HeLa cells assessed as accumulation at G2/M phase at 5 uM by flow cytometry; assay type: functional, cell-based
How it was run: as §2

[7] = biological target: T1, Tubulin (Sus scrofa); assay: Displacement of colchicine from purified pig brain tubulin by fluorescence assay in presence of GTP
How it was run: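 Purified tubulin mixed with colchicine and GTP, plus a range of compound concentrations. Colchicine bound to tubulin fluoresces, so displacement is read as loss of that fluorescence. CA-4 used as positive control; 3 replicates, standard deviations.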

[8] = biological target: T1, Tubulin (Sus scrofa); assay: Inhibition of purified pig brain tubulin polymerization at 25 uM by spectrophotometry
How it was run: as §1

[9] = system: HeLa; assay: Cytotoxicity against human HeLa cells after 72 hrs by SRB assay
[10] = system: SK-OV-3; assay: Cytotoxicity against human SKOV3 cells after 72 hrs by SRB assay; conditions: SK-OV-3, 72 h
[11] = system: SK-OV-3; assay: Cytotoxicity against human SKOV3 cells expressing MDR1 after 72 hrs by SRB assay; conditions: SK-OV-3, 72 h
[12] = system: HeLa; assay: Cytotoxicity against human HeLa cells expressing beta3-tubulin containing alanine residue at 277 after 72 hrs by SRB assay

T1 sequence (P02550 whole entry, looked up): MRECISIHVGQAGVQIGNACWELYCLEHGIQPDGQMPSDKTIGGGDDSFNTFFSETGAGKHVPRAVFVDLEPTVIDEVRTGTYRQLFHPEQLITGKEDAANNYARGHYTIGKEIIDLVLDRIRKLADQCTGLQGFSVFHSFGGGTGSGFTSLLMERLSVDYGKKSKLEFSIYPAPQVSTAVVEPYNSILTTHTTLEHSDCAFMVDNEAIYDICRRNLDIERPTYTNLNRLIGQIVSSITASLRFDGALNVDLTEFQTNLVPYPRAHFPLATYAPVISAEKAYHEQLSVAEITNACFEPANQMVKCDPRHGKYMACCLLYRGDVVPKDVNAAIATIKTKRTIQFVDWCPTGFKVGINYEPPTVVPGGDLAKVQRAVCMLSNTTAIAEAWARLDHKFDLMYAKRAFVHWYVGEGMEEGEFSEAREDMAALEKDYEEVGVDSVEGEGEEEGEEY
T1 sequence (P02554 whole entry, looked up): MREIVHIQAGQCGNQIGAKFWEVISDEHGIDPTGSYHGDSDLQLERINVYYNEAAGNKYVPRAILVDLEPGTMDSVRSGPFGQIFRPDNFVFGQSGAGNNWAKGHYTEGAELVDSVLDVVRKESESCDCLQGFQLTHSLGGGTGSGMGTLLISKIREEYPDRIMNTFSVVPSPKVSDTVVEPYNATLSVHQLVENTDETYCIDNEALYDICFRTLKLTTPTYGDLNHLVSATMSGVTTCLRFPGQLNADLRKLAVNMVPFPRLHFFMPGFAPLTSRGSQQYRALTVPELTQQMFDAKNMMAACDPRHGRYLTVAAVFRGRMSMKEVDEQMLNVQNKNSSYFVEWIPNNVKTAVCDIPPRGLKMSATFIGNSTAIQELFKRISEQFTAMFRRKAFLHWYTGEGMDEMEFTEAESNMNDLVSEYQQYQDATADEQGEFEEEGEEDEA

| SMILES | inhibition [1] [%] | inhibition [2] | Ratio IC50 [3] | Ratio IC50 [4] | Activity [5] | Activity [6] | inhibition [7] | inhibition [8] [%] | IC50 [9] [µM] | IC50 [10] [µM] | IC50 [11] [µM] | IC50 [12] [µM] |
| --- | --- | --- | --- | --- | --- | --- | --- | --- | --- | --- | --- | --- |
| COc1ccc(/C=C\c2cc(OC)c(OC)c(OC)c2)cc1O | 50 |  |  |  |  |  |  |  |  |  |  |  |
| COc1cc(OC)c(CCC(=O)c2ccc(OC)c(O)c2)c(OC)c1 |  | Dose-dependent effect | 2.7 | 1.2 | Active | Active | Dose-dependent effect | 50 | 0.581 | 0.812 | 2.23 | 0.69 |
| CC(=O)O[C@@H]1[C@H]2[C@H]3[C@H]([C@H](OC(C)=O)[C@H](OC(C)=O)[C@]2(C)[C@@H]2[C@@H]1[C@]1(C)C(=C[C@H]2C)OC(=O)[C@@]1(C)O)[C@]1(C)[C@H](C[C@@H]2O[C@@H]2[C@@H]1OC(C)=O)C(=O)[C@@H]3O |  |  |  |  | Active | Active |  |  |  |  |  |  |
